The source of these data is ChEMBL document CHEMBL1141158, “New 5-hydroxytryptamine(1A) receptor ligands containing a norbornene nucleus: synthesis and in vitro pharmacological evaluation” (J Med Chem, 2005).

Some results are limits rather than exact numbers.

In general, Ki refers to a dissociation constant, usually derived from enzyme kinetics or from competition with a known ligand.

Experiment [1] has as its target T1, 5-hydroxytryptamine receptor 1A (Rattus norvegicus, UniProt P19327).
T1 sequence (P19327 whole entry): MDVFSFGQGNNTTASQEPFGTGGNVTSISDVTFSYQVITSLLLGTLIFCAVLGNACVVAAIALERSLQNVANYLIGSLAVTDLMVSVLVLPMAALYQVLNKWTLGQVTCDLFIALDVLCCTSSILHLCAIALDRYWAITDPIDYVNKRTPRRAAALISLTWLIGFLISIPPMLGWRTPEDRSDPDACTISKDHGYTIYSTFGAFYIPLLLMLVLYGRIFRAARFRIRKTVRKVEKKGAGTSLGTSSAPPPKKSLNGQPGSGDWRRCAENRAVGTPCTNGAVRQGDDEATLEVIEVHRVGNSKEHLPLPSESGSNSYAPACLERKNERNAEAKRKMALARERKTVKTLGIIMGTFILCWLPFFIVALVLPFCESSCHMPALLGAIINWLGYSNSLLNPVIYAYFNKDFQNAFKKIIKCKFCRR
In words: Inhibition of [3H]8-OH-DPAT binding to Serotonin 5-HT1A receptor from rat brain cortex.

The target of experiment [2] is T2, Adrenergic receptor alpha-2 (Rattus norvegicus, UniProt P22086+P19328+P22909).
T2 sequence (P22086 whole entry): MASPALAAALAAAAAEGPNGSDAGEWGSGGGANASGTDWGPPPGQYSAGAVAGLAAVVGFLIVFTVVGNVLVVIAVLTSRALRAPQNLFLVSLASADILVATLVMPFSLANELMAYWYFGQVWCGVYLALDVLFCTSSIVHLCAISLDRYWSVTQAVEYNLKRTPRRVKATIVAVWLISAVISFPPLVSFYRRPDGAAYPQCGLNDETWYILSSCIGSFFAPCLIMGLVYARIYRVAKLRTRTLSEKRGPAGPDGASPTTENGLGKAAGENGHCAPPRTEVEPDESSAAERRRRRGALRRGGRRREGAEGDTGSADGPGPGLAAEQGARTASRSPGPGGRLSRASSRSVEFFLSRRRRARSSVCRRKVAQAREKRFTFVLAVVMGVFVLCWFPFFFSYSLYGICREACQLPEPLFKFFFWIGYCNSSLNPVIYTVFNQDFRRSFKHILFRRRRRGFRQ
T2 sequence (P19328 whole entry): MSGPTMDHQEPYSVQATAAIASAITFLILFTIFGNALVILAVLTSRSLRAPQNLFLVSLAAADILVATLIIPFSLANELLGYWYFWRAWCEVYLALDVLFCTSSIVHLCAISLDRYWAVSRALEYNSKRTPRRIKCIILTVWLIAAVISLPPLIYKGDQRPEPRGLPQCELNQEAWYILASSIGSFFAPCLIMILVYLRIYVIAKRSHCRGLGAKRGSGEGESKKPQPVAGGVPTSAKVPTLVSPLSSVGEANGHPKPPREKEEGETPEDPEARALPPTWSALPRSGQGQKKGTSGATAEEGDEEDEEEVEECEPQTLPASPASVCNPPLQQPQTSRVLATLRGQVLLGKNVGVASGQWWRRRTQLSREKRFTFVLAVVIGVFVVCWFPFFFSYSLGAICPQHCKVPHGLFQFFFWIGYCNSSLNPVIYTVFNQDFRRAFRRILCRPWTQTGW
T2 sequence (P22909 whole entry): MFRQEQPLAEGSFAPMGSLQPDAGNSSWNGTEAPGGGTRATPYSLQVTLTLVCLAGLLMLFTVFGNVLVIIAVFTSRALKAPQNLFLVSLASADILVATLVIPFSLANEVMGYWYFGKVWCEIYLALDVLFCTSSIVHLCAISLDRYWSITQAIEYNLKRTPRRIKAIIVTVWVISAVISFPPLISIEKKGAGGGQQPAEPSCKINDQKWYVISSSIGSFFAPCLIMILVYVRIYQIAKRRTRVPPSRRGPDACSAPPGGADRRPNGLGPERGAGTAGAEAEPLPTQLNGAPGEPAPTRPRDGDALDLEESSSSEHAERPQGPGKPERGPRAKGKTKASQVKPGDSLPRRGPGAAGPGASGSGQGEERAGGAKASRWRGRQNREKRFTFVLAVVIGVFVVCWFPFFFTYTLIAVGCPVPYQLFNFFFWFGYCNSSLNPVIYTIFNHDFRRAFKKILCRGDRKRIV
The experiment can be described thus: Inhibition of [3H]yohimbine binding to Adrenergic receptor alpha 2 receptor from rat brain cortex. An outline of the steps: (§1)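 Brain cortex homogenized in 5 mM Tris-HCl/5 mM EDTA, washed three times at 50 000g, resuspended in 50 mM Tris-HCl/0.5 mM EDTA pH 7.5; 10 mg fresh tissue per tube. [3H]yohimbine 1 nM final, 30 min at 25 °C, GF/B filtration, scintillation counting. Six concentrations in triplicate; IC50 converted to Ki (Cheng–Prusoff).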

Experiment [3] has as its target T2, Adrenergic receptor alpha-2. The experiment can be described thus: Inhibition of [3H]yohimbine binding to Adrenergic alpha 2 receptor from rat brain cortex. An outline of the steps:
as §1

As to `O=C1C2C3C=CC(C3)C2C(=O)N1OCCCN1CCN(c2cccc(C(F)(F)F)c2)CC1` (stereo unspecified), the Ki in experiment [1] was determined as 5.13 nM; in experiment [2] it was 4680 nM.

Take `O=C1C2C3C=CC(C3)C2C(=O)N1OCCN1CCN(c2cccc(C(F)(F)F)c2)CC1` (stereo unspecified): the Ki is 2.14 nM in experiment [1] and over 10000 nM in experiment [2].

As for `COc1ccccc1N1CCN(CCCON2C(=O)C3C4C=CC(C4)C3C2=O)CC1` (stereo unspecified), the Ki in experiment [1] is 0.021 nM; in experiment [2], 3650 nM.

As for `O=C1C2C3C=CC(C3)C2C(=O)N1OCCN1CCN(c2ccccc2Cl)CC1` (stereo unspecified), the inhibition constant (Ki) in experiment [3] amounted to 691 nM.

As for `O=C1C2C3C=CC(C3)C2C(=O)N1OCCCN1CCN(c2cccc(Cl)c2)CC1` (stereo unspecified), the Ki was found to be 3.36 nM in experiment [1] and 1710 nM in experiment [2].

As to `O=C1C2C3C=CC(C3)C2C(=O)N1OCCCN1CCN(c2ccccc2Cl)CC1` (stereo unspecified), the figures for the Ki in experiment [1] and in experiment [2] were 4.13 nM and 3140 nM, respectively.
